Assays:
[1] = Displacement of [3H]Ro-151788 from rat GABA-A receptor alpha-5-beta-3-gamma-2 subunits expressed in HEK293 cells; type: cell-based
In short: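 Recombinant rat GABA-A subtypes are stably expressed in HEK293 cells grown in MEM/EBSS with 10% FCS at 37 °C. Membranes are made in 10 mM potassium phosphate pH 7.4 and resuspended with 100 mM KCl. Incubation uses 1–2 nM [3H]Ro15-1788 with compound at 10^-9–10^-5 M (≥6 concentrations), 1 h at 4 °C. […] Ki comes from Cheng–Prusoff, n=5, in triplicate.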

Mus musculus [2] = experiment: Percent anticonvulsant activity against pentylenetetrazole (PTZ)-induced attacks at 10 mg/kg peroral dose; type: functional; conditions: route oral
In short: (§1)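 Male CD-1 mice dosed po in 1% carboxymethylcellulose, 30 min before PTZ (90 mg/kg sc, in 0.9% saline). Occurrence of clonic generalized convulsions noted over 30 min; χ² analysis vs control mice.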

Mus musculus [3] = experiment: Anxiolytic activity in mice using light-dark box and % time spent in light was reported at 100 mg/kg peroral dose; type: functional; conditions: route oral
In short: (§2)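 Male CD-1 mice (22–24 g) given drug po in 1% carboxymethylcellulose (10 mL/kg). Each mouse placed in the centre of the lighted area facing away from the dark compartment and allowed to explore for 5 min; time spent in the illuminated side and number of transfers between compartments recorded. Tests run between 10:00 and 15:00.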

Mus musculus [4] = experiment: Motor coordination of mouse as number of falls in 30 sec was reported after 100 mg/kg peroral dose using rotarod test; type: functional; conditions: route oral
In short: (§3)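 Male CD-1 mice dosed po (suspension in 1% carboxymethylcellulose, 10 mL/kg). Rota rod turning at 24 rpm; falls from the rod counted over 30 s, 25 min after drug administration.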

Mus musculus [5] = experiment: Anxiolytic activity in mice using light-dark box and no. of transfers between compartments were reported at 10 mg/kg peroral dose; type: functional; conditions: route oral; in short: as §2
Mus musculus [6] = experiment: Percent anticonvulsant activity against pentylenetetrazole (PTZ)-induced attacks at 30 mg/kg peroral dose; type: functional; conditions: route oral; in short: as §1
Mus musculus [7] = experiment: Anxiolytic activity in mice using light-dark box and % time spent in light was reported at 10 mg/kg peroral dose; type: functional; conditions: route oral; in short: as §2
Mus musculus [8] = experiment: Anxiolytic activity in mice using light-dark box and no. of transfers between compartments were reported at 100 mg/kg peroral dose; type: functional; conditions: route oral; in short: as §2
Mus musculus [9] = experiment: Percent anticonvulsant activity against pentylenetetrazole (PTZ)-induced attacks at 100 mg/kg peroral dose; type: functional; conditions: route oral; in short: as §1
Mus musculus [10] = experiment: Motor coordination of mouse as number of falls in […] was reported after 10 mg/kg peroral dose using rotarod test; type: functional; conditions: route oral
Mus musculus [11] = experiment: Motor coordination of mouse as number of falls in 30 sec was reported after 30 mg/kg peroral dose using rotarod test; type: functional; conditions: route oral; in short: as §3
Mus musculus [12] = experiment: Anxiolytic activity in mice using light-dark box and % time spent in light was reported at 30 mg/kg peroral dose; type: functional; conditions: route oral; in short: as §2
[13] = target: GABA-A receptor; anion channel; parameters: species or system Bos taurus
Mus musculus [14] = experiment: Anxiolytic activity in mice using light-dark box and no. of transfers between compartments were reported at 30 mg/kg peroral dose; type: functional; conditions: route oral; in short: as §2
[15] = target: GABA-A receptor; anion channel (Homo sapiens) (UniProt P14867+P47870+P18507+P28472+P48169+Q99928+Q9UN88+P34903+O00591+O14764+Q8N1C3+P18505+P78334+P47869+P31644+Q16445); experiment: Percent inhibition [3H]Ro-151788 binding to Benzodiazepine receptor from bovine brain membrane at 10 uM; conditions: Bos taurus, target entry is the homologue from another species
Mus musculus [16] = experiment: Percent anticonvulsant activity against pentylenetetrazole (PTZ)-induced attacks at 3 mg/kg peroral dose; type: functional; conditions: route oral; in short: as §1
Mus musculus [17] = experiment: Motor coordination of mouse as number of falls in 30 sec was reported after 3 mg/kg peroral dose using rotarod test; type: functional; conditions: route oral; in short: as §3
Mus musculus [18] = experiment: Motor coordination of mouse as number of falls in 30 sec was reported after 10 mg/kg peroral dose using rotarod test; type: functional; conditions: route oral
In short: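 Male CD-1 mice are dosed po in 1% CMC (flumazenil ip). Falls from a rota rod turning at 24 rpm are counted over 30 s, 25 min after drug administration, and compared with vehicle-treated mice. Means ± SEM.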

Mus musculus [19] = experiment: Anxiolytic activity in mice using light-dark box and no. of transfers between compartments were reported at 3 mg/kg peroral dose; type: functional; conditions: route oral; in short: as §2
Mus musculus [20] = experiment: Anxiolytic activity in mice using light-dark box and % time spent in light was reported at 3 mg/kg peroral dose; type: functional; conditions: route oral; in short: as §2

Question: For `Cc1ccc(-c2nc3ccc(C)cn3c2CC(=O)N(C)C)cc1` [ZOLPIDEM], which Ki [1] is on record?
Answer: > 1000 nM

Question: Which Activity (Mus musculus [2]) does the source give for `O=C(OCc1ccco1)c1cnn2c1n[n+]([O-])c1ccc(Cl)cc12` [listing 1 of 2 here] here?
Answer: 27.3%

Question: And the Activity (Mus musculus [3])?
Answer: 96.16%

Question: And the No. of falls (Mus musculus [4])?
Answer: 0.45

Question: What about the No. of transfers (Mus musculus [5]) of the same molecule?
Answer: 15.71

Question: What about the Activity (Mus musculus [6]) of the same molecule?
Answer: 7.7%

Question: And the Activity (Mus musculus [7])?
Answer: 96.8%

Question: And the No. of transfers (Mus musculus [8])?
Answer: 14

Question: And the Activity (Mus musculus [9])?
Answer: 27.3%

Question: And the No. of falls (Mus musculus [10])?
Answer: 0.27

Question: What about the No. of falls (Mus musculus [11]) of the same molecule?
Answer: 0.08

Question: And the Activity (Mus musculus [12])?
Answer: 125.02%

Question: What about the Ki [13] of the same molecule?
Answer: 24.4 nM

Question: What about the No. of transfers (Mus musculus [14]) of the same molecule?
Answer: 18.6

Question: Which inhibition [15] does the source give for `O=C(OCc1ccoc1)c1cnn2c1n[n+]([O-])c1ccc(Cl)cc12` here?
Answer: 96%

Question: For `Cc1ccccc1OC(=O)CC1C=NN2c3cc(Cl)ccc3[N+]([O-])=NC12` (stereo not drawn), which inhibition [15] is on record?
Answer: 70%

Question: Which inhibition [15] does the source give for `O=C(OCc1ccco1)c1cnn2c1n[n+]([O-])c1ccc(Cl)cc12` [listing 2 of 2 here] here?
Answer: 100%

Question: What does the source list for `CN1C(=O)CN=C(c2ccccc2)c2cc(Cl)ccc21.O=C(OCc1cccs1)c1cnn2c1n[n+]([O-])c1ccc(Cl)cc12`?
Answer: Activity (Mus musculus [16]): 50%; No. of falls (Mus musculus [17]): 0.3

Question: Which inhibition [15] does the source give for `O=C(OCc1cccs1)c1cnn2c1n[n+]([O-])c1ccc(Cl)cc12` here?
Answer: 93%

Question: Which inhibition [15] does the source give for `O=C(Cc1cnn2c1n[n+]([O-])c1ccc(Cl)cc12)OCc1cccs1` here?
Answer: 35%

Question: Which inhibition [15] does the source give for `COc1ccccc1COC(=O)Cc1cnn2c1n[n+]([O-])c1ccc(Cl)cc12` here?
Answer: 50%

Question: With `CCOC(=O)Cc1cnn2c1n[n+]([O-])c1ccc(Cl)cc12` as the molecule, how does the inhibition [15] read?
Answer: 53%

Question: For `CN1C(=O)CN=C(c2ccccc2)c2cc(Cl)ccc21.O=C(OCc1ccsc1)c1cnn2c1n[n+]([O-])c1ccc(Cl)cc12`, which Activity (Mus musculus [2]) is on record?
Answer: 100%

Question: And the No. of transfers (Mus musculus [5])?
Answer: 27.9

Question: What about the Activity (Mus musculus [7]) of the same molecule?
Answer: 149.16%

Question: And the No. of falls (Mus musculus [18])?
Answer: 0.55

Question: For `O=C(OCc1cccs1)c1cnn2c1nnc1ccc(Cl)cc12`, which inhibition [15] is on record?
Answer: 96%

Question: And the Ki [13]?
Answer: 6.26 nM

Question: What does the source list for `O=C(OCc1ccsc1)c1cnn2c1n[n+]([O-])c1ccc(Cl)cc12`?
Answer: Activity (Mus musculus [2]): 18.2%; Activity (Mus musculus [16]): 30%; No. of transfers (Mus musculus [19]): 15.7; No. of transfers (Mus musculus [5]): 16; Activity (Mus musculus [6]): 9%; Activity (Mus musculus [7]): 91.84%; No. of falls (Mus musculus [11]): 0.27; No. of falls (Mus musculus [18]): 0.36; No. of falls (Mus musculus [17]): 0.2; Ki [13]: 13.3 nM; Activity (Mus musculus [20]): 110.3%

Question: Which results are given for `O=C(OCC1CCOC1)c1cnn2c1n[n+]([O-])c1ccc(Cl)cc12` (stereo not drawn)?
Answer: inhibition [15]: 85%; Ki [13]: 680 nM

Question: For `COc1ccccc1OC(=O)CC1C=NN2c3cc(Cl)ccc3[N+]([O-])=NC12` (stereo not drawn), which inhibition [15] is on record?
Answer: 88%

Question: What about the Ki [13] of the same molecule?
Answer: 171 nM

Question: For `CN1C(=O)CN=C(c2ccccc2)c2cc(Cl)ccc21.O=C(OCc1ccco1)c1cnn2c1n[n+]([O-])c1ccc(Cl)cc12`, which Activity (Mus musculus [2]) is on record?
Answer: 88.9%

Question: What about the No. of transfers (Mus musculus [5]) of the same molecule?
Answer: 27.1

Question: What about the Activity (Mus musculus [7]) of the same molecule?
Answer: 142.02%

Question: And the No. of falls (Mus musculus [18])?
Answer: 1.55

Source: ChEMBL document CHEMBL1135690, “Benzodiazepine receptor ligands. 7. Synthesis and pharmacological evaluation of new 3-esters of the 8-chloropyrazolo[5,1-c][1,2,4]benzotriazine 5-oxide. 3-(2-Thienylmethoxycarbonyl) derivative: an anxioselective agent in rodents” (J Med Chem, 2002)
